How the values were obtained:
[1] = target: T1, 5-hydroxytryptamine receptor 1A (Rattus norvegicus, UniProt P19327); assay: Tested in vitro for binding affinity by measuring its ability to inhibit [3H]8-OH-DPAT binding at 5-hydroxytryptamine 1A receptor in rat cerebral cortex membranes.; assay type: cell membranes
T1 sequence (P19327 whole entry): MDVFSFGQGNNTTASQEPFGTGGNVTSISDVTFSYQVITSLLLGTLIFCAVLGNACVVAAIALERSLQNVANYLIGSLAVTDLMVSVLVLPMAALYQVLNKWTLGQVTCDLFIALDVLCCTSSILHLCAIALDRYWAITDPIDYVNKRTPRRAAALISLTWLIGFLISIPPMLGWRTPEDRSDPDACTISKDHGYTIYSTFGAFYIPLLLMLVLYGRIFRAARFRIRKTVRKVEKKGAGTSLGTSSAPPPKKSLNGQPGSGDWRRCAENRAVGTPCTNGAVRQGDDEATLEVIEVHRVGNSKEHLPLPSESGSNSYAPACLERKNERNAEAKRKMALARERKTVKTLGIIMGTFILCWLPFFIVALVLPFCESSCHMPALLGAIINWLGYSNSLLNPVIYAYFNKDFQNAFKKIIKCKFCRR
Outline: (§1)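 Rat cortex homogenized in ice-cold 50 mM Tris-HCl (pH 7.7), spun at 28000g, washed twice, preincubated 37 °C 10 min, resuspended in Tris/5 mM MgSO4/0.5 mM EDTA (pH 7.4). About 1 mg protein incubated 15 min at 37 °C with 0.6 nM [3H]-8-OH-DPAT and competitor, in buffer with 10 nM clonidine and 30 nM prazosin. Nonspecific binding: 10 μM 5-HT. Prescreen at 10^-6 M; curves run if displacement ≥55%.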

[2] = target: T2, Adrenergic receptor alpha-1 (Rattus norvegicus, UniProt P15823+P23944+P43140); assay: In vitro binding affinity against alpha-1 adrenergic receptor of rat cerebral cortex using [3H]prazosin as radioligand.; assay type: tissue-based
T2 sequence (P15823 whole entry): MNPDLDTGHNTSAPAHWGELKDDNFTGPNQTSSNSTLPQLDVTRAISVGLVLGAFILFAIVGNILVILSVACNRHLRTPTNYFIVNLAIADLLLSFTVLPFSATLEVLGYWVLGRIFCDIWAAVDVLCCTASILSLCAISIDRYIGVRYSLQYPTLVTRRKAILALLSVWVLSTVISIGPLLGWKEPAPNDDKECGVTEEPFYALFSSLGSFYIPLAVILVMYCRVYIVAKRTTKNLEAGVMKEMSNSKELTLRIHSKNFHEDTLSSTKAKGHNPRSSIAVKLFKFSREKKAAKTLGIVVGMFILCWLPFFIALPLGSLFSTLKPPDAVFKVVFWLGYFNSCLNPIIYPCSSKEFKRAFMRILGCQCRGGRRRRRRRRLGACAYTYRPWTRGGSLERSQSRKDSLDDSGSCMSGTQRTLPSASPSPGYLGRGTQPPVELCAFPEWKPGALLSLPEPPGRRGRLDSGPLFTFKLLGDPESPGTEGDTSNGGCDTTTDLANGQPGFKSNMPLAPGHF
T2 sequence (P23944 whole entry): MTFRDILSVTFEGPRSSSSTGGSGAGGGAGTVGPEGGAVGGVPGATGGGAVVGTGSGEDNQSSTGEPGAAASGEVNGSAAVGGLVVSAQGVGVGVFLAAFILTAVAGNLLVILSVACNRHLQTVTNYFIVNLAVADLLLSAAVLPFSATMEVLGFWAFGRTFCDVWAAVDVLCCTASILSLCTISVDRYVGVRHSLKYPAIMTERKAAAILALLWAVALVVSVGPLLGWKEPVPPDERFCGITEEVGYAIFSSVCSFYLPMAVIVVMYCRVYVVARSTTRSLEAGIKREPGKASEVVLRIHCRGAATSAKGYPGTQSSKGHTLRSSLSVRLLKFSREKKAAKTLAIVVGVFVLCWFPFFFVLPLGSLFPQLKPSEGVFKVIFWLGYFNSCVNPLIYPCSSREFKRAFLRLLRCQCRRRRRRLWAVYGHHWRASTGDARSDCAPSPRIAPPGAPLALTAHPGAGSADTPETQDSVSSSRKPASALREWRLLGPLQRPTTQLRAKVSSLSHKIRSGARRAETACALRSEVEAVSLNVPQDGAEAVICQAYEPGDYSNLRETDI
T2 sequence (P43140 whole entry): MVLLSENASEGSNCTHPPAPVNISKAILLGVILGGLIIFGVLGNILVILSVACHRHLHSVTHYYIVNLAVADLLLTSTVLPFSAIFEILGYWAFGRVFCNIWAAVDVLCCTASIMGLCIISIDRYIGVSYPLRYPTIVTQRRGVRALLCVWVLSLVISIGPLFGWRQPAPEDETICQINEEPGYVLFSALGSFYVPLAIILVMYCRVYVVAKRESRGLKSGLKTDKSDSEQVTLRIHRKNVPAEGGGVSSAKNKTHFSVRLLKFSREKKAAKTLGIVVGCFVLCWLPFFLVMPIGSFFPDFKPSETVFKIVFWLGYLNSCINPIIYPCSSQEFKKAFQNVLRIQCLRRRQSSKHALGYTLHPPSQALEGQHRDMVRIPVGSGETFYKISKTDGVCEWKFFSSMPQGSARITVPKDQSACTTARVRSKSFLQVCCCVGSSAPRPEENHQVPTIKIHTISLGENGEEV
Outline: (§2)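 Rat cerebral cortex homogenized in ice-cold 50 mM Tris-HCl/10 mM MgCl2 (pH 7.7), centrifuged at 30000g, washed twice. About 250 μg membrane protein incubated at 25 °C for 30 min with 0.2 nM [3H]prazosin plus several competitor concentrations. Compounds first screened at 10^-6 M; dose-response curves done where displacement reached ≥55%.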

[3] = target: T2, Adrenergic receptor alpha-1; assay: Tested in vitro for binding affinity by measuring its ability to inhibit [3H]prazosin binding at alpha-1 adrenergic receptor in rat cerebral cortex membranes.; assay type: cell membranes; outline: as §2
[4] = target: T1, 5-hydroxytryptamine receptor 1A; assay: In vitro binding affinity against 5-hydroxytryptamine 1A receptor of rat cerebral cortex using [3H]8-OH-DPAT as radioligand.; assay type: tissue-based; outline: as §1

| Compound | Ki [1] | Ki [2] | Ki [3] | other results |
| --- | --- | --- | --- | --- |
| O=C1C2CCCCN2C(=O)N1CCN1CCN(c2ccccc2)CC1 (stereo not drawn) | 1.35 µM | – | – | – |
| O=C1C2CCCN2C(=O)N1CN1CCN(c2ccccc2)CC1 (stereo not drawn) | – | 2.588 µM | – | – |
| O=C1C2CCCCN2C(=O)N1CN1CCN(c2ccccc2)CC1 (stereo not drawn) | – | 2.075 µM | – | – |
| O=C1C2CCCCN2C(=O)N1CCN1CCN(c2ccc([N+](=O)[O-])cc2)CC1 (stereo not drawn) | 93.6 µM | – | 199 µM | – |
| O=C1C2CCCCN2C(=O)N1CN1CCN(c2cccc(C(F)(F)F)c2)CC1 (stereo not drawn) | – | 3.296 µM | – | – |
| O=C1C2CCCN2C(=O)N1CCN1CCN(c2ccc([N+](=O)[O-])cc2)CC1 (stereo not drawn) | 501 µM | – | 260 µM | – |
| O=C1C2CCCN2C(=O)N1CCCCN1CCN(c2ccc([N+](=O)[O-])cc2)CC1 (stereo not drawn) | 23.9 µM | – | – | – |
| O=C1C2CCCCN2C(=O)N1CN1CCN(c2ccc([N+](=O)[O-])cc2)CC1 (stereo not drawn) | – | 260 µM | – | Ki [4]: 5.97 µM |
| O=C1C2CCCN2C(=O)N1CCN1CCN(c2ccccc2)CC1 (stereo not drawn) | 7.55 µM | – | – | – |
| Nc1ccc(N2CCN(CCCCN3C(=O)C4CCCN4C3=O)CC2)cc1 (stereo not drawn) | > 10 µM | – | – | – |
| O=C1C2CCCN2C(=O)N1CCCN1CCN(c2ccc([N+](=O)[O-])cc2)CC1 (stereo not drawn) | – | – | 7.533 µM | – |
| COc1ccccc1N1CCN(CN2C(=O)C3CCCCN3C2=O)CC1 (stereo not drawn) | – | – | – | Ki [4]: 0.0311 µM |
| O=C1C2CCCCN2C(=O)N1CCN1CCN(c2cccc(C(F)(F)F)c2)CC1 (stereo not drawn) | – | – | 4.325 µM | – |
| CC(C)C(=O)Nc1cccc(N2CCN(CCCCN3C(=O)C4CCCN4C3=O)CC2)c1.Cl (stereo not drawn) | 0.102 µM | – | > 10 µM | – |
| O=C1C2CCCN2C(=O)N1CCCN1CCN(c2ccc(F)cc2)CC1 (stereo not drawn) | 1.18 µM | – | – | – |
| O=C1C2CCCN2C(=O)N1CN1CCN(c2cccc(C(F)(F)F)c2)CC1 (stereo not drawn) | – | 3.296 µM | – | – |
| O=C1C2CCCCN2C(=O)N1CCN1CCN(c2ccc(F)cc2)CC1 (stereo not drawn) | 19.3 µM | – | – | – |
| O=C1C2CCCN2C(=O)N1CCN1CCN(c2cccc(C(F)(F)F)c2)CC1 (stereo not drawn) | – | – | 3.935 µM | – |
| O=C1C2CCCCN2C(=O)N1CCCN1CCN(c2ccc([N+](=O)[O-])cc2)CC1 (stereo not drawn) | 30.6 µM | – | 6.652 µM | – |
| O=C1C2CCCN2C(=O)N1CN1CCN(c2ccc([N+](=O)[O-])cc2)CC1 (stereo not drawn) | – | 260 µM | – | Ki [4]: 6.1 µM |
| O=C1C2CCCN2C(=O)N1CN1CCN(c2ccc(F)cc2)CC1 (stereo not drawn) | – | 1.193 µM | – | – |
| O=C1C2CCCN2C(=O)N1CCN1CCN(c2ccc(F)cc2)CC1 (stereo not drawn) | 23.9 µM | – | – | – |
